Experimental data from ChEMBL document CHEMBL1799918, “Growth inhibitory activities of oxyprenylated and non-prenylated naturally occurring phenylpropanoids in cancer cell lines” (Bioorg Med Chem Lett, 2011).

Tests used:
LoVo = assay: Cytotoxicity against human LoVo cells after 72 hrs by MTT assay; format: functional, cell-based
Procedure, shortened: (§1)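 MTT colorimetric assay on human cancer cell lines; IC50 growth inhibitory concentration determined in vitro for each compound.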

[1] = Cytotoxicity against human U373 cells after 72 hrs by MTT assay; format: functional, cell-based, U-373MG ATCC; settings: U373 MG; procedure, shortened: as §1
SK-MEL-28 = assay: Cytotoxicity against human SK-MEL-28 cells after 72 hrs by MTT assay; format: functional, cell-based; settings: SK-MEL-28, 72 h; procedure, shortened: as §1
PC-3 = assay: Cytotoxicity against human PC3 cells after 72 hrs by MTT assay; format: functional, cell-based; settings: PC-3, 72 h; procedure, shortened: as §1
A549 = assay: Cytotoxicity against human A549 cells after 72 hrs by MTT assay; format: functional, cell-based; settings: A549, 72 h; procedure, shortened: as §1
[2] = Cytotoxicity against human OE21 cells after 72 hrs by MTT assay; format: functional, cell-based; settings: OE21, 72 h; procedure, shortened: as §1
[3] = Cytotoxicity against human U373 cells assessed as growth inhibition at MTT assay-related IC50 by quantitative video microscopy relative to control; format: functional, U-373MG ATCC
[4] = Induction of human U373 cell death assessed as morphological changes at MTT assay-related IC50 after 72 hrs by quantitative video microscopy; format: functional, U-373MG ATCC
[5] = Cytostatic activity against human U373 cells assessed as growth inhibition at MTT assay-related IC50 by quantitative video microscopy relative to control; format: functional, U-373MG ATCC

Compound	IC50 (LoVo)	IC50 [1]	IC50 (SK-MEL-28)	IC50 (PC-3)	IC50 (A549)	IC50 [2]	growth inhibition (GI) [3]	Activity [4]	growth inhibition (GI) [5]
CC(C)=CCOc1ccc2ccc(=O)oc2c1 [7-PRENYLOXYCOUMARIN]	82 µM	> 100 µM	> 100 µM	> 100 µM	> 100 µM	79 µM	–	–	–
CC(C)=CCC/C(C)=C/COc1ccc2ccc(=O)oc2c1 [AURAPTENE]	66 µM	82 µM	87 µM	65 µM	82 µM	58 µM	90%	58%	–
COc1cc(/C=C/C(=O)O)ccc1OCC=C(C)C [BOROPINIC ACID]	> 100 µM	> 100 µM	> 100 µM	> 100 µM	> 100 µM	> 100 µM	–	–	–
COc1cc(/C=C/CO)ccc1O [CONIFERYL ALCOHOL]	64 µM	97 µM	> 100 µM	84 µM	85 µM	60 µM	80%	26%	–
COc1cc(/C=C/C=O)ccc1O [CONIFERYL ALDEHYDE]	23 µM	28 µM	33 µM	35 µM	59 µM	29 µM	–	13%	50%
CC(C)=CCOc1ccc(C(=O)/C=C/c2ccccc2)c(O)c1 [CORDOIN]	58 µM	53 µM	81 µM	71 µM	54 µM	39 µM	95%	88%	–
O=C(O)/C=C/c1ccc(O)cc1 [COUMARIC ACID]	82 µM	> 100 µM	> 100 µM	> 100 µM	> 100 µM	66 µM	–	–	–
Cc1cc(O)c2c(c1)C(=O)c1cc(O)cc(O)c1C2=O [EMODIN]	27 µM	31 µM	35 µM	35 µM	28 µM	29 µM	90%	99%	–
COc1cc(/C=C/C(=O)O)ccc1O [FERULATE]	95 µM	> 100 µM	> 100 µM	> 100 µM	> 100 µM	68 µM	–	–	–
O=C(/C=C/c1ccc(O)cc1)c1ccc(O)cc1O [ISOLIQUIRITIGENIN]	57 µM	68 µM	75 µM	99 µM	85 µM	48 µM	–	7%	60%
COc1c(OCC=C(C)C)ccc2ccc(=O)oc12 [LACINARTIN]	40 µM	70 µM	> 100 µM	46 µM	95 µM	> 100 µM	80%	37%	–
CC(C)=CCOc1cc(O)c2c(c1)C(=O)c1cc(C)cc(O)c1C2=O [MADAGASCIN]	8 µM	5 µM	7 µM	6 µM	20 µM	10 µM	80%	95%	–
COc1cc(/C=C/C=O)cc(OC)c1OC/C=C(\C)CCC=C(C)C [NELUMAL A]	23 µM	8 µM	26 µM	39 µM	71 µM	27 µM	80%	100%	–
COc1cc(/C=C/CO)cc(OC)c1OC/C=C(\C)CCC=C(C)C [NELUMOL A]	38 µM	42 µM	72 µM	40 µM	76 µM	39 µM	80%	17%	–
O=C(O)c1ccc(O)cc1 [PARABEN]	94 µM	> 100 µM	> 100 µM	> 100 µM	> 100 µM	71 µM	–	–	–
O=c1ccc2ccc(O)cc2o1 [UMBELLIFERONE]	97 µM	> 100 µM	> 100 µM	> 100 µM	> 100 µM	33 µM	–	–	–
CC(C)=CCC/C(C)=C/CC/C(C)=C/COc1ccc2ccc(=O)oc2c1 [UMBELLIPRENIN]	50 µM	72 µM	66 µM	75 µM	71 µM	30 µM	90%	40%	–
CC(C)=CCOc1ccc(C(=O)O)cc1 [VALENCIC ACID]	> 100 µM	> 100 µM	> 100 µM	> 100 µM	> 100 µM	> 100 µM	–	–	–
COc1cc(C(=O)O)ccc1O [VANILLIC ACID]	91 µM	> 100 µM	> 100 µM	> 100 µM	> 100 µM	61 µM	–	–	–
